Active and inactive are the calls of the source. The rule behind the calls is not given here.
Key:
[1] = Metal chelating activity assessed as mole fraction of compound required to show 2:1 stoichiometry for compound-Cu2+ complex at 40 uM after 30 mins by UV titration method
Outline: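 Molar ratio method: 2.5 mL of 40 µM ligand in methanol titrated with CuCl2 (1000 µM in methanol) in 0.01 mL steps. Absorbance at 365 nm plotted against mole fraction; stoichiometry read from where the two straight lines cross.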

[2] = Metal chelating activity assessed as compound-Cu2+ complex formation at 20 uM after 30 mins by UV-visible spectrophotometric analysis
Outline: (§1)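 Compound (final 20 µM in methanol) mixed with metal salt (CuCl2, FeSO4, ZnCl2, AlCl3, MgCl2 or CaCl2, final 20 µM in methanol). After 30 min at room temperature, UV spectra recorded from 200 to 500 nm in 1-cm quartz cells on a dual-beam spectrophotometer.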

[3] = tested on: PC-12; assay: Neuroprotection against H2O2-induced cell death in rat PC12 cells assessed as cell viability at 5 uM preincubated for 3 hrs followed by H2O2 stimulation measured after 2 hrs by MTT assay (reference value: 25.2 to 41.8%); type: functional; details: read-out: Activity
[4] = tested on: PC-12; assay: Inhibition of H2O2-induced ROS generation in rat PC12 cells assessed as intracellular ROS level at 1 uM preincubated for 6 hrs followed by H2O2 addition measured after 18 hrs by DCFH-DA staining based fluorimetric method relative to control; type: functional; parameters: scale not given: the % may be the effect or the level left
Outline: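 PC12 cells at 1×10^4/well in RPMI with 10% FBS and penicillin/streptomycin, 24 h at 37 °C, 5% CO2. Test samples (1, 5, 10, 50 µM; ≤0.5% DMSO) for 6 h, PBS wash, then H2O2 150 µM for 18 h. Loaded with 10 µM DCFH-DA for 30 min at 37 °C in the dark, washed twice. DCF fluorescence read at ex 485/em 528 nm as % of untreated control. Three independent experiments, mean ± SEM.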

[5] = Metal chelating activity assessed as compound-Zn2+ complex formation at 20 uM after 30 mins by UV-visible spectrophotometric analysis; outline: as §1
[6] = Inhibition of soybean 15-LOX assessed as reduction in conversion of linoleic acid to 13-hydroperoxylinoleic acid by spectrophotometric method; parameters: species or system Glycine max
Outline: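 Soybean lipoxygenase type 1-B (final 167 U/mL) with compound (DMSO stock diluted in 0.1 M phosphate buffer pH 8) and linoleic acid (134 mM in ethanol) at room temperature. Formation of 13-hydroperoxylinoleic acid followed spectrophotometrically at 234 nm.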

[7] = tested on: PC-12; assay: Neuroprotection against H2O2-induced cell death in rat PC12 cells assessed as cell viability at 10 uM preincubated for 3 hrs followed by H2O2 stimulation measured after 2 hrs by MTT assay (reference value: 25.2 to 41.8%); type: functional; details: read-out: Activity
[8] = biological target: Amyloid-beta precursor protein (Homo sapiens) (UniProt P05067); assay: Potency index, ratio of compound effect to rifampicin effect for inhibition of amyloid beta (1 to 42) (unknown origin) self-induced aggregation at 100 uM
[9] = tested on: SH-SY5Y; assay: Neuroprotection against H2O2-induced cell death in human SH-SY5Y cells assessed as cell viability at 10 uM preincubated for 3 hrs followed by H2O2 addition measured after 24 hrs by MTT assay relative to control; type: functional; details: read-out: Activity
Outline: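 SH-SY5Y cells grown in DMEM with 10% FBS, 1% L-glutamine and antibiotics, 5×10^3/well. Compound (10 or 50 µM) for 3 h before 250 µM H2O2, then 24 h incubation. MTT read at 570 nm after DMSO solubilization. Viability as blank-corrected % of untreated control; three independent experiments, mean ± SEM.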

Amyloid-beta precursor protein (Homo sapiens), sequence (P05067 whole entry): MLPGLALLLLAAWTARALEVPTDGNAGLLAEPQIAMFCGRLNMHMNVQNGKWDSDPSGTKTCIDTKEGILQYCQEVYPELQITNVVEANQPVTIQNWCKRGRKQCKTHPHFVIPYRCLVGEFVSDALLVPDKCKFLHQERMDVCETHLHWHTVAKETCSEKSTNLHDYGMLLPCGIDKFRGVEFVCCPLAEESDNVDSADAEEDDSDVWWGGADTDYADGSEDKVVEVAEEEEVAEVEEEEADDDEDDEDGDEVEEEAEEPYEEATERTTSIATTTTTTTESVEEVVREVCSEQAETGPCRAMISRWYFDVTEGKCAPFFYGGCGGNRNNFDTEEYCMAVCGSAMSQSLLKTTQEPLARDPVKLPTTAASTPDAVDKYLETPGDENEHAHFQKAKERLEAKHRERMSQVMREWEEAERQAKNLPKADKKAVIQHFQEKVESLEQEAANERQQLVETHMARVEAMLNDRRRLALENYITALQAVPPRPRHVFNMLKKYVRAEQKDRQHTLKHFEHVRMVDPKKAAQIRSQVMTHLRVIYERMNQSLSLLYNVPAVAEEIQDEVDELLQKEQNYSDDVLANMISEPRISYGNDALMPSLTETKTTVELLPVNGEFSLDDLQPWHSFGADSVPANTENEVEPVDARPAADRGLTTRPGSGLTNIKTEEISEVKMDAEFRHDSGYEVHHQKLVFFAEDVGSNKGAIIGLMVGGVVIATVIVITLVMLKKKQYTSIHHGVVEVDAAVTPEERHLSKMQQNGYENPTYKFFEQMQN

Q: What does the source list for `COc1ccc(-c2cc3ccc(OCCCn4cc(CNC(=O)CCCCC5CCSS5)nn4)cc3oc2=O)cc1OC` (centres undefined)?
A: Activity [1]: 0.5 molar ratio; Activity [2]: Active; viability at 5 µM [3]: 40.6%; Activity [4]: 88.84%; Activity [5]: inactive; IC50 [6]: > 100 µM; viability at 10 µM [7]: 43.5%; Ratio [8]: 2; viability at 10 µM [9]: 64%

Source: ChEMBL document CHEMBL4152262, “Design, synthesis and evaluation of novel multi-target-directed ligands for treatment of Alzheimer's disease based on coumarin and lipoic acid scaffolds” (Eur J Med Chem, 2018)
